# This is one part of a sample in which hits are shown more often than they occur.
# PostGolgi yeast: phenotypic screen on post-Golgi transport, primary screen. AID 739, 2007. 98,000 compounds, 0.9% hits. inhibition, % at 10 µM. post-Golgi transport phenotypic cell assay;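 further: yeast cells grown in 1536-well plates; yeast grown about 18 h at 30C before absorbance read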
# Yeast lifespan up: compounds extending yeast replicative lifespan, primary screen, S. cerevisiae, OD615 | S. cerevisiae growth with nicotinamide; deaD strain in restrictive glucose medium | inhibition of the nicotinamide effect, % at 10 µM | 130,000 compounds, 0.68% hits | AID 775, 2007;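 active means inhibition above a set limit, placed 3 SD over the median of all compounds, cut at about 26% in these data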;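 further: 0% = nicotinamide-treated wells and 100% = cells grown without nicotinamide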
#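 System: Modified budding yeast, DeaD strain | Buffer or medium: Restrictive glucose medium | Also added: 1.5 mM nicotinamide | Doses: 10 µM single point, 0.25% DMSO | Schedule: 48 h compound exposure at 30 °C, humidified | Detection: Absorbance at 615 nm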
# PostGolgi ctrl: growth inhibition of yeast control strain, primary screen, counter-screen for post-Golgi transport modulator project; AID 738, 2007; inhibition, % at 10 µM; efflux-deficient yeast background strain, growth absorbance A615, 16 h; 98,000 compounds, 5% hits
# Yeast growth inh: growth inhibitors of yeast BB579 in restrictive medium, primary screen, yeast lifespan-shortening project, S. cerevisiae; OD615, 48 h; inhibition, % at 10 µM; 140,000 compounds, 0.51% hits; AID 804, 2007;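 active means inhibition above a set limit, 3 SD over the mean compound inhibition, cut at about 44% in these data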
#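 Test system: DeaD yeast strain BB579 / Buffer or medium: restrictive glucose-based CSMM-D medium / Doses: single 10 µM dose / Schedule: 4 h cell preincubation, 48 h compound exposure, 30 °C humidified / Technique: culture absorbance at 615 nm / Controls: amphotericin B positive control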
# The depositor's hits bear a star; x = not tested or not shown. Unless noted, no stated cut-off is given here; in the data, active means inhibition above about 30%; inactive means the rest.
SMILES,PostGolgi yeast,Yeast lifespan up,PostGolgi ctrl,Yeast growth inh
CCn1c(=O)c(C(=O)Nn2c(C)nc3ccccc3c2=O)c(O)c2ccccc21,5.6,-22.5,21.4,99.3*
CCCSc1nc(C)cc(=O)[nH]1,-6.7,-4.2,3.4,-20.2
CN1CCc2c(n(CC(O)CN3C(=O)c4ccccc4S3(=O)=O)c3ccccc23)C1=O (centres undefined),0.7,-7.0,17.3,-11.1
NS(=O)(=O)c1ccc(CCNc2ncnc3c2c(-c2ccccc2)cn3-c2ccc(F)cc2)cc1,9.7,-13.8,61.3*,-21.9
CCOC(=O)/C(N)=C/c1ncc(C(F)(F)F)cc1Cl,2.8,-21.6,-8.7,-50.5
CC(=O)c1c(O)cc(C)n(Nc2nc(C)cc(C)n2)c1=O,0.8,32.3*,-2.7,-18.0
Cc1ccc(-c2nn3c(C)nnc3s2)cc1NCc1c(F)cccc1Cl,33.0*,-16.5,22.9,-17.1
COC(=O)c1ccc(N(C(=O)c2ccco2)C(C(=O)NC2CCCC2)c2ccco2)cc1 (centres undefined),x,x,x,-11.1
CN1CCN(C2=Cc3cc(Cl)ccc3Sc3cc(F)ccc32)CC1,x,x,x,97.9*
O=C(CN1C(=O)COc2ccc(S(=O)(=O)N3CCCC3)cc21)NC1CCCCCCC1,x,-1.9,x,-17.1
Cc1ccc(C)c(S(=O)(=O)N2CCN(CC(=O)NC(=O)NCc3ccccc3)CC2)c1,0.0,-28.4,19.9,-50.1
CC1CCN(S(=O)(=O)c2cc(C(=O)N3CCN(c4ncccn4)CC3)ccc2Br)CC1,x,3.0,x,-24.8
C/C(=C/Cc1c(O)cc2oc(C)cc(=O)c2c1O)COC1OC(CO)C(O)C(O)C1O (centres undefined),x,-2.0,x,-31.9
O=C(NCc1ccccc1)c1ccc(Oc2ccc(C(=O)NCc3ccccc3)cc2)cc1,12.7,-11.7,11.8,-49.8
Cc1ccc(S(=O)(=O)c2nc(Nc3nccs3)sc2Cl)cc1,-8.7,-4.4,51.9*,-21.5
CC(c1ccc(F)cc1)n1c(-c2ccc3ccccc3n2)n[nH]c1=S (centres undefined),-0.2,0.5,36.4*,-28.6
Cc1ccc(CSc2ncnc3c2cnn3Cc2ccccc2)cc1,0.6,-4.2,3.4,-47.2
Cc1ccc(S(=O)(=O)C/N=C(/NC(=S)N(c2ccccc2)c2ccccc2)c2ccccc2)cc1,-0.6,45.8*,28.4,-45.9
O=C(/C(=C\c1ccccc1)c1nc2ccccc2[nH]1)c1ccc(Cl)cc1,x,6.6,x,-44.5
O=C(O)c1ccc(N2CCCCC2)cc1,31.0*,-5.3,-6.8,1.0
COc1cc(CNC2CCCC2)cc(OC)c1OC,20.6,-2.8,-6.5,-3.1
O=C(CSc1nnc(-c2cccs2)o1)Nc1cccc(S(=O)(=O)N2CCCCC2)c1,x,-3.0,x,-13.2
CC(C)/C=N/Nc1nc(-c2ccc(Br)cc2)cs1,x,-3.0,x,-20.9
c1ccc(N2CCN(c3ccccc3)C2c2ccncc2)cc1,7.0,-5.2,30.8*,-38.2
CCOC(=O)c1cc(-c2ccccc2)sc1NC(=O)C(C)Sc1nnnn1C (centres undefined),73.4*,-21.6,63.6*,-44.9
SMILES,PostGolgi yeast,Yeast lifespan up,PostGolgi ctrl,Yeast growth inh
COc1ccc(CNc2oc(COc3ccccc3)nc2C#N)cc1,-4.1,-9.5,14.0,-15.8
Cc1cc(C(=O)CSc2nc3ccccc3o2)c(C)n1CC1CCCO1 (centres undefined),-4.0,-5.9,8.1,-41.7
NC(=O)CSc1nc(N)c2c3c(sc2n1)CCCCC3,6.0,-11.4,31.0*,-47.0
N#Cc1c(C(F)(F)F)cc(-c2ccco2)nc1SCc1ccccn1,13.7,-13.1,8.7,-7.2
C=CCn1c(SCc2nc(N)nc(N(C)C)n2)nnc1-c1cccnc1,-2.6,-0.8,33.1*,2.4
O=C(Nc1cccc2cccnc12)c1cccnc1,-1.5,-11.5,13.3,23.9
Cn1c(=O)oc2cc(S(=O)(=O)N3CCCC(C(=O)N4CCc5ccccc5C4)C3)ccc21 (centres undefined),-5.1,-15.3,50.6*,-33.3
Cc1nn2c(-c3ccncc3)nnc2c2ccccc12,11.4,-13.1,63.8*,89.2*
Cc1ccc2occ(-c3nn[nH]n3)c(=O)c2c1,x,13.8,x,5.8
O=C1c2[nH]nc(-c3ccccc3O)c2C(c2ccccc2)N1Cc1ccco1 (centres undefined),0.6,-4.8,38.3*,3.1
Cc1cc(N2CCC(C)CC2)c(F)cc1[N+](=O)[O-],18.1,-5.5,-5.8,-13.3
N#Cc1cccc(-n2c(-c3ccccc3)nnc2-c2ccccc2)c1C#N,4.0,-5.6,24.1,-51.2
O=C1NC(=O)C2(COC(c3cccnc3)OC2)S1 (centres undefined),x,7.1,x,-16.5
CC(C)COc1ccc(CSCCNC(=S)Nc2ccccc2)cc1,-4.6,-4.1,19.1,-4.8
O=Cc1c(Sc2ccccc2)nc2ccccn2c1=O,5.5,-18.5,-2.5,64.8*
CCOc1ccc(OCC)c(NC(=O)Nc2ccc3c(c2)N(C)C(=O)CS3)c1,-5.6,-11.8,13.0,-14.1
NS(=O)(=O)c1ccc(Nc2nc(-c3ccc4ccccc4c3)cs2)cc1,-2.7,-4.3,41.9*,-44.3
Cc1ccc(S(=O)(=O)CCSc2cccc(C(=O)Nc3ccccc3C(=O)O)c2)cc1,x,-1.8,x,-12.7
COc1ccc(S(=O)(=O)N(C)C)cc1NS(=O)(=O)c1ccc(F)c(F)c1F,x,-2.0,x,-36.2
CC(C)(C)C(=O)c1no[n+]([O-])c1/C(=N/O)C(C)(C)C,-7.7,14.4,23.4,-62.7
Cc1ccc(Sc2nc3c(c(=O)[nH]c(=O)n3C)n2CCc2ccccc2)cc1,-15.3,-7.3,35.2*,-14.1
O=C(Nc1ccc2c(c1)OCO2)c1cccc2c1C(=O)N(Cc1cccnc1)C2,3.0,-4.6,14.8,-6.5
COc1ccccc1C(O)(C(=O)NN(C)c1ccccc1)c1ccccc1OC,x,2.4,x,-38.0
CC1CCCCN1c1cc(C#N)c(C#N)cc1[N+](=O)[O-] (centres undefined),-1.1,-6.3,43.4*,-5.9
CCCCCCN1C2=NCCN2c2ccccc21,32.5*,-3.0,4.8,-7.7
SMILES,PostGolgi yeast,Yeast lifespan up,PostGolgi ctrl,Yeast growth inh
N#C/C(=C\c1ccc(Cl)cc1)c1nc2ncccc2[nH]1,26.7,-15.8,47.7*,25.0
CCOC(=O)c1ccc(NC(=O)C(C)NS(=O)(=O)c2ccc(OC)cc2)cc1 (centres undefined),-5.3,-11.3,36.3*,-37.8
CCOc1nc(-c2ccncc2)nc2ccccc12,5.0,-15.1,34.5*,-25.1
O=C(Nc1ccccc1C(=O)OCC(=O)N1CCc2ccccc2C1)c1ccco1,1.4,-8.7,32.4*,-26.5
COc1ccccc1NC(=O)N1CCc2[nH]c3ccc(Cl)cc3c2C1,3.7,-10.2,8.3,-26.7
Clc1ccc(Cn2ncc3c(NCc4ccccc4)ncnc32)cc1,-5.6,-2.9,40.6*,-22.5
C/C(Cn1nc([N+](=O)[O-])cc1C)=N\NC(=O)c1cccc(Br)c1,-1.5,-24.1,6.1,-0.8
Cc1ccccc1NC(=S)NCc1ccc2c(c1)OCO2,4.9,-13.5,37.7*,-10.7
Cc1ccc([N+](=O)[O-])cc1N=C(c1cccc(Br)c1)N1CCOCC1,22.6,-4.5,33.6*,10.5
Cc1ccc(-c2nc(NC(=O)CSc3nnnn3-c3ccccc3)ns2)cc1,5.2,-4.9,47.9*,-13.8
CCN(CC)S(=O)(=O)c1cccc(NC(=O)COC(=O)CCC(=O)c2ccc(F)cc2)c1,x,4.1,x,-42.2
Cc1cc(C)cc(N(CC(=O)NCCSc2ccccn2)S(=O)(=O)c2ccccc2)c1,-3.2,10.9,31.0*,-17.9

# Assay outcomes as filed in PubChem.
